Measurements published in ChEMBL document CHEMBL1629579, “Correlating echinocandin MIC and kinetic inhibition of fks1 mutant glucan synthases for Candida albicans: implications for interpretive breakpoints” (Antimicrob Agents Chemother, 2009).
≈ marks a conversion by molar mass, not a printed value. Numbered stars: 1 amine (or outer) side, 2 acyl side, 3 side chain; on linkers, the order of the positions; unused ones are H or OH. Bridge positions count the residues as written; N and C are the ends. Square brackets hold non-standard residues; d marks the D form. Peptide text beside a SMILES is read from it. * marks the point of attachment. pTerphenylCO(4''-OnC5H11) = CCCCCOc1ccc(-c2ccc(-c3ccc(C(=O)*)cc3)cc2)cc1; Orn(4R-OH,5R-OH) = O=C([C@H](C[C@@H](O)[C@@H](O)N[*:3])N[*:1])[*:2]; hTyr(3S-OH,4S-OH) = N[C@H](C(=O)O)[C@H](O)[C@@H](O)c1ccc(O)cc1; Pro(3S-OH,4S-Me) = C[C@H]1CN[C@H](C(=O)O)[C@H]1O; Hyp = O=C(O)[C@@H]1C[C@@H](O)CN1

What was measured:
[1] = system: Candida albicans; assay: Antimicrobial activity against Candida albicans 90028 by M27-A3 method in presence of 50% human serum; type: functional
Outline: (§1)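 Broth microdilution per CLSI M27-A3 in RPMI 1640, done in triplicate on three separate days. Each strain was tested with and without 50% human serum. C. krusei ATCC 6258 and C. parapsilosis ATCC 22019 served as QC strains. Arithmetic means are reported, and geometric means were used for comparison.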

[2] = system: Candida albicans; assay: Antimicrobial activity against Candida albicans 1002 by M27-A3 method; type: functional
Outline: (§2)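 Broth microdilution per CLSI M27-A3 in RPMI 1640, with and without 50% human serum, in triplicate. C. krusei ATCC 6258 and C. parapsilosis ATCC 22019 served as quality-control strains. MIC reported as arithmetic mean of three repetitions on separate days.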

[3] = system: Candida albicans; assay: Antimicrobial activity against Candida albicans 3107 by M27-A3 method in presence of 50% human serum; type: functional; outline: as §1
[4] = system: Candida albicans; assay: Antimicrobial activity against Candida albicans 3795 by M27-A3 method; type: functional; outline: as §2
[5] = system: Candida albicans; assay: Antimicrobial activity against Candida albicans 3795 by M27-A3 method in presence of 50% human serum; type: functional; outline: as §1
[6] = system: Candida albicans; assay: Antimicrobial activity against Candida albicans 119 harboring FKS1 T1921C mutant gene and FKS1 hotspot1 F641L mutant gene by M27-A3 method; type: functional; outline: as §1
[7] = system: Candida albicans; assay: Antimicrobial activity against Candida albicans 119 harboring FKS1 T1921C mutant gene and FKS1 hotspot1 F641L mutant gene by M27-A3 method in presence of 50% human serum; type: functional; outline: as §1
[8] = system: Candida albicans; assay: Antimicrobial activity against Candida albicans 177 harboring FKS1 T1922C mutant gene and FKS1 hotspot1 F641S mutant gene by M27-A3 method; type: functional; outline: as §1
[9] = system: Candida albicans; assay: Antimicrobial activity against Candida albicans 177 harboring FKS1 T1922C mutant gene and FKS1 hotspot1 F641S mutant gene by M27-A3 method in presence of 50% human serum; type: functional; outline: as §1
[10] = system: Candida albicans; assay: Antimicrobial activity against Candida albicans 2762 harboring FKS1 T1922C mutant gene and FKS1 hotspot1 F641S mutant gene by M27-A3 method; type: functional; outline: as §1
[11] = system: Candida albicans; assay: Antimicrobial activity against Candida albicans 89 harboring FKS1 C1934A mutant gene and FKS1 hotspot1 S645Y mutant gene by M27-A3 method; type: functional; outline: as §1
[12] = system: Candida albicans; assay: Antimicrobial activity against Candida albicans 85 harboring FKS1 C1934T mutant gene and FKS1 hotspot1 S645F mutant gene by M27-A3 method; type: functional; outline: as §1
[13] = system: Candida albicans; assay: Antimicrobial activity against Candida albicans 149 harboring FKS1 G1942T mutant gene and FKS1 hotspot1 D648Y mutant gene by M27-A3 method in presence of 50% human serum; type: functional; outline: as §1
[14] = system: Candida albicans; assay: Antimicrobial activity against Candida albicans 122 harboring FKS1 C1946A mutant gene and FKS1 hotspot1 P649H mutant gene by M27-A3 method; type: functional; outline: as §1
[15] = system: Candida albicans; assay: Antimicrobial activity against Candida albicans 121 harboring FKS1 G4082A mutant gene and FKS1 hotspot2 R1361H mutant gene by M27-A3 method; type: functional; outline: as §1
[16] = system: Candida albicans; assay: Antimicrobial activity against Candida albicans 121 harboring FKS1 G4082A mutant gene and FKS1 hotspot2 R1361H mutant gene by M27-A3 method in presence of 50% human serum; type: functional; outline: as §1
[17] = system: Candida albicans; assay: Antimicrobial activity against Candida albicans 90 harboring FKS1 G4082R mutant gene and FKS1 hotspot2 R1361R/H mutant gene by M27-A3 method in presence of 50% human serum; type: functional; outline: as §1
[18] = Inhibition of Candida albicans 177 1,3-beta-D-glucan synthase subunit FKS1p T1922C mutant
Outline: (§3)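 Enzyme is product-entrapped 1,3-β-D-glucan synthase, enriched from membranes of each strain grown at 37°C with shaking in YPD broth to early stationary phase. Filtration polymerization assay uses [3H]UDPG, started by adding enzyme and run 60 min at 25°C. Echinocandins are added as serial dilutions, with 1% DMSO controls for anidulafungin. IC50 is from a variable-slope sigmoidal fit; values are triplicate arithmetic means.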

[19] = Inhibition of Candida albicans 2762 1,3-beta-D-glucan synthase subunit FKS1p T1922C mutant; outline: as §3
[20] = Inhibition of Candida albicans 89 1,3-beta-D-glucan synthase subunit FKS1p C1934A mutant; outline: as §3
[21] = Inhibition of Candida albicans 122 1,3-beta-D-glucan synthase subunit FKS1p C1946A mutant; outline: as §3
[22] = Inhibition of Candida albicans 121 1,3-beta-D-glucan synthase subunit FKS1p G4082A mutant; outline: as §3
[23] = system: Candida albicans SC5314; assay: Activity at Candida albicans SC5314 1,3-beta-D-glucan synthase subunit FKS1p
Outline: (§4)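 Glucan synthase from cells grown at 37°C with vigorous shaking to early stationary phase in YPD. Membrane enzyme enriched by product entrapment. Serial echinocandin dilutions; ANF controls held 1% DMSO. Reaction started by adding enzyme, run 60 min at 25°C in a filtration polymerization assay, stopped on ice. IC50 from a variable-slope sigmoidal fit; means of three repetitions on separate days.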

[24] = system: Candida albicans; assay: Activity at Candida albicans 36082 1,3-beta-D-glucan synthase subunit FKS1p; outline: as §4
[25] = system: Candida albicans; assay: Activity at Candida albicans 1002 1,3-beta-D-glucan synthase subunit FKS1p; outline: as §4
[26] = system: Candida albicans; assay: Activity at Candida albicans 119 1,3-beta-D-glucan synthase subunit FKS1p T1921C mutant
Outline: (§5)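 Product-entrapped 1,3-β-D-glucan synthase from cells grown in YPD at 37°C to early stationary phase. Wells held 50 mM HEPES pH 7.5, 10% glycerol, 1.5 mg/ml BSA, 25 mM KF, 1 mM EDTA, 25 μM GTP-γ-S, 1 μg enzyme and [3H]UDPG (0.015–2 mM). Reactions ran 60 min at 25°C. Vmax and Km came from Lineweaver-Burke plots, in triplicate.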

[27] = system: Candida albicans; assay: Activity at Candida albicans 177 1,3-beta-D-glucan synthase subunit FKS1p T1922C mutant; outline: as §5
[28] = system: Candida albicans; assay: Activity at Candida albicans 205 1,3-beta-D-glucan synthase subunit FKS1p T1933C mutant; outline: as §5
[29] = system: Candida albicans; assay: Activity at Candida albicans 5415 1,3-beta-D-glucan synthase subunit FKS1p T1933C mutant; outline: as §5
[30] = system: Candida albicans; assay: Activity at Candida albicans 85 1,3-beta-D-glucan synthase subunit FKS1p C1934T mutant; outline: as §5
[31] = system: Candida albicans; assay: Activity at Candida albicans 90 1,3-beta-D-glucan synthase subunit FKS1p G4082R mutant; outline: as §5
[32] = system: Candida albicans; assay: Activity at Candida albicans A15-10 1,3-beta-D-glucan synthase subunit FKS1p T1933C mutant

## CCCCCOc1ccc(-c2ccc(-c3ccc(C(=O)N[C@H]4C[C@@H](O)[C@@H](O)NC(=O)[C@@H]5[C@@H](O)[C@@H](C)CN5C(=O)[C@H]([C@@H](C)O)NC(=O)[C@H]([C@H](O)[C@@H](O)c5ccc(O)cc5)NC(=O)[C@@H]5C[C@@H](O)CN5C(=O)[C@H]([C@@H](C)O)NC4=O)cc3)cc2)cc1 [ANIDULAFUNGIN] ({pTerphenylCO(4''-OnC5H11)}-[Orn(4R-OH,5R-OH)]T[Hyp][hTyr(3S-OH,4S-OH)]T[Pro(3S-OH,4S-Me)]; lactam 1-C)
[1]
  MIC: 0.25 µg/mL
[2]
  MIC: 0.06 µg/mL (≈ 0.0526 µM)
[3]
  MIC: 0.25 µg/mL
[4]
  MIC: 0.06 µg/mL (≈ 0.0526 µM)
[5]
  MIC: 0.44 µg/mL
[6]
  MIC: 0.16 µg/mL (≈ 0.14 µM)
[7]
  MIC: 2 µg/mL
[8]
  MIC: 0.83 µg/mL (≈ 0.728 µM)
[9]
  MIC: 4 µg/mL
[10]
  MIC: 1 µg/mL (≈ 0.877 µM)
[11]
  MIC: 2 µg/mL (≈ 1.75 µM)
[12]
  MIC: 2 µg/mL (≈ 1.75 µM)
[13]
  MIC: 4 µg/mL
[14]
  MIC: 0.67 µg/mL (≈ 0.588 µM)
[15]
  MIC: 0.25 µg/mL (≈ 0.219 µM)
[16]
  MIC: 8 µg/mL
[17]
  MIC: 4 µg/mL
[18]
  IC50: 2.622 µg/mL (≈ 2.3 µM)
  Ki: 4.34233 µg/mL (≈ 3.81 µM)
[19]
  IC50: 1.085 µg/mL (≈ 0.952 µM)
  Ki: 4.48127 µg/mL (≈ 3.93 µM)
[20]
  IC50: 2.739 µg/mL (≈ 2.4 µM)
  Ki: 1.16337 µg/mL (≈ 1.02 µM)
[21]
  IC50: 0.491 µg/mL (≈ 0.431 µM)
  Ki: 0.64607 µg/mL (≈ 0.567 µM)
[22]
  IC50: 0.07599 µg/mL (≈ 0.0666 µM)
  Ki: 0.08457 µg/mL (≈ 0.0742 µM)
[23]
  Km: 125 µM
  Vmax: 6.72 nmol/min
[24]
  Km: 89 µM
  Vmax: 5.87 nmol/min
[25]
  Km: 122 µM
  Vmax: 5.8 nmol/min
[26]
  Km: 54 µM
  Vmax: 2.54 nmol/min
[27]
  Km: 50 µM
  Vmax: 4.4 nmol/min
[28]
  Km: 116 µM
  Vmax: 5.54 nmol/min
[29]
  Km: 98 µM
  Vmax: 3.12 nmol/min
[30]
  Km: 25 µM
  Vmax: 1.83 nmol/min
[31]
  Km: 31 µM
  Vmax: 2.36 nmol/min
[32]
  Km: 91 µM
  Vmax: 3.26 nmol/min
